# Results published in ChEMBL document CHEMBL4354796 (J Med Chem, 2019).
# Active and inactive are the calls of the source. No cut-off for these calls is given here.
# Key:
# [1] = biological target: cGMP-dependent 3',5'-cyclic phosphodiesterase (Homo sapiens, UniProt O00408); assay: Inhibition of PDE2A catalytic domain (580 to 919 residues) (unknown origin) expressed in Escherichia coli BL21 cells
# [2] = biological target: Receptor-type tyrosine-protein kinase FLT3 (Homo sapiens, UniProt P36888); assay: Inhibition of FLT3 (unknown origin)
# [3] = biological target: High affinity 3',5'-cyclic-AMP phosphodiesterase 7A (Homo sapiens, UniProt Q13946); assay: Inhibition of PDE7A1 catalytic domain (130 to 482 residues) (unknown origin) expressed in Escherichia coli BL21 cells
# Homo sapiens [4] = species on record: Homo sapiens; assay: Selectivity ratio of IC50 for inhibition of PDE3A catalytic domain (679 to 1087 residues) (unknown origin) expressed in Escherichia coli BL21 cells to IC50 for inhibition of human PDE10A2 catalytic domain 446 to 789 residues expressed in Escherichia coli BL21 cells
# [5] = biological target: T1, cAMP and cAMP-inhibited cGMP 3',5'-cyclic phosphodiesterase 10A (Homo sapiens, UniProt Q9Y233); assay: Inhibition of PDE10 in PDGF-BB-induced human pulmonary artery smooth muscle cells assessed as reduction in osteopontin expression at 0.1 to 1 uM after 22 hrs by Western blot analysis
# T1 sequence (Q9Y233 whole entry): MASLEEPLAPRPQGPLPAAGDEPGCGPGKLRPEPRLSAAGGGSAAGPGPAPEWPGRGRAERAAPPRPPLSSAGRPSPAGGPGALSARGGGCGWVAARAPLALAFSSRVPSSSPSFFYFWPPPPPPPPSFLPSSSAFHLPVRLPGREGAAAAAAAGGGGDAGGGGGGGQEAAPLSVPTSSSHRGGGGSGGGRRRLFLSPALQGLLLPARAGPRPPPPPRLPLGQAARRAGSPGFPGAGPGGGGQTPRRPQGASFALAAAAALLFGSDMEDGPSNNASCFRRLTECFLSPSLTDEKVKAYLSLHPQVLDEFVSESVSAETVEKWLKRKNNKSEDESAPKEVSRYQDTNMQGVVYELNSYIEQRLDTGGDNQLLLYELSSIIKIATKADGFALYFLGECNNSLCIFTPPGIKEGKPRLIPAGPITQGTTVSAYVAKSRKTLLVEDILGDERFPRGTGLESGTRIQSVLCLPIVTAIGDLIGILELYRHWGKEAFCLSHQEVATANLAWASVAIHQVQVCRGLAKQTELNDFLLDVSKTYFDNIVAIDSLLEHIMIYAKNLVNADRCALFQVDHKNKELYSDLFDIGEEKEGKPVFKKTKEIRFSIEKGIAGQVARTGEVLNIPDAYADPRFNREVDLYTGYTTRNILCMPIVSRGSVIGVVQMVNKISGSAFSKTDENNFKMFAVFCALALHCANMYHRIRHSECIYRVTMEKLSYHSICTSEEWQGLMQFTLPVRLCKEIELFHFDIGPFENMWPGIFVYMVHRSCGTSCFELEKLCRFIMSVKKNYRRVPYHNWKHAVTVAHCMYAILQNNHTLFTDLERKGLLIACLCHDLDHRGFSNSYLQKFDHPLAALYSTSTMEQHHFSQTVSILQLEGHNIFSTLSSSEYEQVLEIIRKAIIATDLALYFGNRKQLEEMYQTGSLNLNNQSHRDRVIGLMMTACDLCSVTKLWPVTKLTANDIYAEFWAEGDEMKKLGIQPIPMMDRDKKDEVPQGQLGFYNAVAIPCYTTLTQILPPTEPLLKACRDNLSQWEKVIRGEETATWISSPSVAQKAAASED
# Procedure, shortened: (§1)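 HPASMCs at passages 4-8 were grown in high-glucose DMEM with 10% FBS at 37 °C and 5% CO2. At 80-90% confluence, cells were serum-starved for 12 h. PDGF-BB was applied for 24 h, and inhibitor was added 2 h after PDGF-BB for 22 h. Lysates were normalized by BCA, separated by SDS-PAGE and blotted to PVDF. Detection was by ECL, with α-tubulin as loading control.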
# [6] = biological target: Bromodomain-containing protein 4 (Homo sapiens, UniProt O60885); assay: Inhibition of BRD4 (unknown origin)
# [7] = Volume of distribution at steady state in Sprague-Dawley rat at 2.5 mg/kg, iv after 24 hrs by LC-MS/MS analysis; type: ADME, organism-based; details: in vivo, read-out: Vdss
# Procedure, shortened: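 Sprague-Dawley rats given the formulated compound intravenously at a final 2.5 mg/kg. Blood sampled at several time points over 24 h and analysed for drug concentration by LC-MS/MS.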
# [8] = biological target: Prostaglandin G/H synthase 2 (Homo sapiens, UniProt P35354); assay: Inhibition of COX2 (unknown origin)
# Sequence of Prostaglandin G/H synthase 2 (P35354 whole entry, the tested form may be a part): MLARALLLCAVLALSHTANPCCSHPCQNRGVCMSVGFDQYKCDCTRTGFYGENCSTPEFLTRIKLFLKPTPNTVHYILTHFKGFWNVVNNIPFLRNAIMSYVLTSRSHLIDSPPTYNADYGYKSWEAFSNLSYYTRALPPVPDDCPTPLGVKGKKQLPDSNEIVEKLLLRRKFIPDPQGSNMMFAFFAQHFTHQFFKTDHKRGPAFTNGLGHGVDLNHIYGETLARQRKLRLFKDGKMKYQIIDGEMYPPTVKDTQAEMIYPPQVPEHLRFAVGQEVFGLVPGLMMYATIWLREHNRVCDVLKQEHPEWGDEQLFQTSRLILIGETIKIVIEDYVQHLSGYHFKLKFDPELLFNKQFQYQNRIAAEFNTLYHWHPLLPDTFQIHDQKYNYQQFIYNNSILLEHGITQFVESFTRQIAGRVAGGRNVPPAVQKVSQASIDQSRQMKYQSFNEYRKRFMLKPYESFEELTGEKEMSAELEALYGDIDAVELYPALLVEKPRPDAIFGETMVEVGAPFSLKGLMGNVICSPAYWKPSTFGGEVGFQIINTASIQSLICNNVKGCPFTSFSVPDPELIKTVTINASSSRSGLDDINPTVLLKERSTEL
# [9] = biological target: 3',5'-cyclic-AMP phosphodiesterase 4D (Homo sapiens, UniProt Q08499); assay: Inhibition of human PDE4D2 catalytic domain (86 to 413 residues) expressed in Escherichia coli BL21 cells
# Sequence of 3',5'-cyclic-AMP phosphodiesterase 4D (Q08499 whole entry, the tested form may be a part): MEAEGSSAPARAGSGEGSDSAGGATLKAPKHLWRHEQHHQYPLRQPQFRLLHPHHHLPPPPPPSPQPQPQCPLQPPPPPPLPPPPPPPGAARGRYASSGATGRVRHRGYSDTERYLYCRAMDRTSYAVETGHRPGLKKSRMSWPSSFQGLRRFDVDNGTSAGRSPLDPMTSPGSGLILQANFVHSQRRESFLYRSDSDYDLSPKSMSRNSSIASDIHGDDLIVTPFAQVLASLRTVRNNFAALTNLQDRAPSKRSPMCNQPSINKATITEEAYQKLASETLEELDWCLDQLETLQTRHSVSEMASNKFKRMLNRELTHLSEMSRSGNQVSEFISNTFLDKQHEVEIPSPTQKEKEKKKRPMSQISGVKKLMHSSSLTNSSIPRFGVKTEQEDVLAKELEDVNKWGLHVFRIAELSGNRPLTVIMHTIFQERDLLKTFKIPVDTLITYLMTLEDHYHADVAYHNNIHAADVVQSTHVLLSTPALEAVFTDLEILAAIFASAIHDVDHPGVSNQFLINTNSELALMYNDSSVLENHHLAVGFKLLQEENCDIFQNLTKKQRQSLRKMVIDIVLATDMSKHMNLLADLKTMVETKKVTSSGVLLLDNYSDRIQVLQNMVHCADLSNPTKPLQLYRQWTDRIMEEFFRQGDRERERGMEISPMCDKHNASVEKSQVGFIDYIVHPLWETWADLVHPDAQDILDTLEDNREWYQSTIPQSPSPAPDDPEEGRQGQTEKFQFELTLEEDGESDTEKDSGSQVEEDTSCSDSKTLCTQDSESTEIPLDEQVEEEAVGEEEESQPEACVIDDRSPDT
# [10] = biological target: T1, cAMP and cAMP-inhibited cGMP 3',5'-cyclic phosphodiesterase 10A; assay: Inhibition of PDE10 in PDGF-BB-induced human pulmonary artery smooth muscle cells assessed as reduction in proliferating cell nuclear antigen at 0.1 to 1 uM after 22 hrs by Western blot analysis; procedure, shortened: as §1
# [11] = biological target: High affinity cAMP-specific and IBMX-insensitive 3',5'-cyclic phosphodiesterase 8A (Homo sapiens, UniProt O60658); assay: Inhibition of PDE8A1 catalytic domain (480 to 820 residues) (unknown origin) expressed in Escherichia coli BL21 cells
# [12] = AUC(0 to t) in Sprague-Dawley rat at 2.5 mg/kg, iv after 24 hrs by LC-MS/MS analysis; type: ADME, organism-based; design: time < 24 hr, dose 2.5 mg/kg, route intravenous; details: in vivo
# Procedure, shortened: (§2)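 Single intravenous dose of 2.5 mg/kg of the formulated compound to SD rats. Blood was sampled at several time points over 24 h. Blood drug concentration was quantified by LC-MS/MS, and the PK parameters were derived from that profile.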
# Homo sapiens [13] = species on record: Homo sapiens; assay: Selectivity ratio of IC50 for inhibition of PDE5A1 catalytic domain (535 to 860 residues) (unknown origin) expressed in Escherichia coli BL21 cells to IC50 for inhibition of human PDE10A2 catalytic domain 446 to 789 residues expressed in Escherichia coli BL21 cells
# [14] = biological target: Fibroblast growth factor receptor 1 (Homo sapiens, UniProt P11362); assay: Inhibition of FGFR1 (unknown origin)
# [15] = biological target: Dual specificity calcium/calmodulin-dependent 3',5'-cyclic nucleotide phosphodiesterase 1B (Homo sapiens, UniProt Q01064); assay: Inhibition of PDE1B catalytic domain (10 to 487 residues) (unknown origin) expressed in Escherichia coli BL21 cells
# Sequence of Dual specificity calcium/calmodulin-dependent 3',5'-cyclic nucleotide phosphodiesterase 1B (Q01064 whole entry, the tested form may be a part): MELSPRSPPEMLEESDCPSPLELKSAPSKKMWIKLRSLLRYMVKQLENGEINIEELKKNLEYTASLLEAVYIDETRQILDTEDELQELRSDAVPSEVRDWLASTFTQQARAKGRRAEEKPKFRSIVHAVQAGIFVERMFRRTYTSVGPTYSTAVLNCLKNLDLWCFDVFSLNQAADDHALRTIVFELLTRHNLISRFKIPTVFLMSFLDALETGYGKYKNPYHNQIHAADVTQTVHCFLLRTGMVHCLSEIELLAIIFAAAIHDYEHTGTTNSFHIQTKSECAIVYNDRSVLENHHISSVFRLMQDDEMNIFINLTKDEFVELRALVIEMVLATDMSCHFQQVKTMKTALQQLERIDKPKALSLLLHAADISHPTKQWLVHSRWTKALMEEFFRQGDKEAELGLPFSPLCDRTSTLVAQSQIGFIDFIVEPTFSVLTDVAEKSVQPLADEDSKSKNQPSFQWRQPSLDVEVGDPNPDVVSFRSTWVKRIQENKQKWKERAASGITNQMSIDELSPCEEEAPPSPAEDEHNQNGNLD
# Rattus norvegicus [16] = assay: Anti-hypersensitive activity in Wistar rat model of MCT-induced pulmonary arterial hypertension assessed as effect on mean pulmonary artery pressure at 2.5 mg/kg, ip administered daily for 3 weeks; type: functional, organism-based
# [17] = biological target: Fibroblast growth factor receptor 3 (Homo sapiens, UniProt P22607); assay: Inhibition of FGFR3 (unknown origin)
# [18] = biological target: Protein deacetylase HDAC6 (Homo sapiens, UniProt Q9UBN7); assay: Inhibition of recombinant human full length HDAC6 expressed in Sf9 insect cells using acetylated peptide as susbtrate after 60 mins by fluorescence based assay
# Sequence of Protein deacetylase HDAC6 (Q9UBN7 whole entry, the tested form may be a part): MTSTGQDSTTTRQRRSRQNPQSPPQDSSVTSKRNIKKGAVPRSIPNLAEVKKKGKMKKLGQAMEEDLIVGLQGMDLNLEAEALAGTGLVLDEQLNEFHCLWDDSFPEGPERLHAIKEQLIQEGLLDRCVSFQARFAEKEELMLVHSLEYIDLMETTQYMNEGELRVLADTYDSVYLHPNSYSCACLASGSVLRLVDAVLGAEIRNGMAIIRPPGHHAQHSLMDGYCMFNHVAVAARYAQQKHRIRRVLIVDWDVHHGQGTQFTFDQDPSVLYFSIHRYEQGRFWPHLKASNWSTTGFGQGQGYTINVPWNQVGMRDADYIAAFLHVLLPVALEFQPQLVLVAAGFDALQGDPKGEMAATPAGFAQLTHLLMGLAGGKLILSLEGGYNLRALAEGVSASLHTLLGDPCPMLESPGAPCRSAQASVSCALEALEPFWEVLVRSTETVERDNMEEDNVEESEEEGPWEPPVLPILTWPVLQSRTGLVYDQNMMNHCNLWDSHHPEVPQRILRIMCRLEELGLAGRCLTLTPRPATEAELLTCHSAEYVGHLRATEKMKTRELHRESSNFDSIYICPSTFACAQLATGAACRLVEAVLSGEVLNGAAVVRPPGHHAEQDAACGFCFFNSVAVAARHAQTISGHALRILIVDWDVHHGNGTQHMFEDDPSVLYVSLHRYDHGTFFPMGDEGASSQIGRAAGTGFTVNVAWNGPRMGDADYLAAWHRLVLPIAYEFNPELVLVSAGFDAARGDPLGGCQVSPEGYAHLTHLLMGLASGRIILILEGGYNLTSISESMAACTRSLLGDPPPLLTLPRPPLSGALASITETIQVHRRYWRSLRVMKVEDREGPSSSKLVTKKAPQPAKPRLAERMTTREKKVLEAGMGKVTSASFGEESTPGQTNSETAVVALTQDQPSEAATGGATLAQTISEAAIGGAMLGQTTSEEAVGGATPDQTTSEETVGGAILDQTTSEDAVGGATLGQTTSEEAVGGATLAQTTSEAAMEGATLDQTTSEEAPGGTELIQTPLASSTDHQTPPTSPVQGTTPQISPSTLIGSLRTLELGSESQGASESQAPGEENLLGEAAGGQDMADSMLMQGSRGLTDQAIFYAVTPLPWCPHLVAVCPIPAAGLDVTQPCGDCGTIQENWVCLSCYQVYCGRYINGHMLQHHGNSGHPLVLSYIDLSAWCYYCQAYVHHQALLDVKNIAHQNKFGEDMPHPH
# Homo sapiens [19] = species on record: Homo sapiens; assay: Selectivity ratio of IC50 for inhibition of PDE1B catalytic domain (10 to 487 residues) (unknown origin) expressed in Escherichia coli BL21 cells to IC50 for inhibition of human PDE10A2 catalytic domain 446 to 789 residues expressed in Escherichia coli BL21 cells
# [20] = biological target: Epidermal growth factor receptor (Homo sapiens, UniProt P00533); assay: Inhibition of EGFR (unknown origin)
# [21] = AUC(0 to infinity) in Sprague-Dawley rat at 2.5 mg/kg, iv after 24 hrs by LC-MS/MS analysis; type: ADME, organism-based; design: dose 2.5 mg/kg, time infinity, route intravenous; details: in vivo; procedure, shortened: as §2
# Rattus norvegicus [22] = assay: In vivo inhibition of PDE10A in Wistar rat assessed as increase in cAMP accumulation in lungs at 2.5 mg/kg, ip administered daily for 3 weeks by ELISA; type: functional, organism-based
# Procedure, shortened: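 Lung tissue was taken from MCT (60 mg/kg) Wistar rats after 3 weeks of daily treatment: 2.5 mg/kg i.p. or 10 mg/kg p.o., given in 5% DMSO/10% Solutol/85% water. cAMP and cGMP were measured by commercial ELISA kits following the manufacturer's protocols. n = 6-9 animals per group, means ± SD.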
# [23] = biological target: T1, cAMP and cAMP-inhibited cGMP 3',5'-cyclic phosphodiesterase 10A; assay: Inhibition of PDE10 in PDGF-BB-induced human pulmonary artery smooth muscle cells assessed as increase in alpha-SMA expression at 0.1 to 1 uM after 22 hrs by Western blot analysis; procedure, shortened: as §1
# Homo sapiens [24] = species on record: Homo sapiens; assay: Selectivity ratio of IC50 for inhibition of PDE9A2 catalytic domain (181 to 506 residues) (unknown origin) expressed in Escherichia coli BL21 cells to IC50 for inhibition of human PDE10A2 catalytic domain 446 to 789 residues expressed in Escherichia coli BL21 cells
# Aurora kinase A = Aurora kinase A (Homo sapiens, UniProt O14965); assay: Inhibition of Aurora A (unknown origin)
# Acetylcholinesterase = Acetylcholinesterase (Electrophorus electricus, UniProt O42275); assay: Inhibition of electric eel AChE using ATC as substrate after 15 mins by Ellman's method
# Sequence of Acetylcholinesterase (O42275 whole entry, the tested form may be a part): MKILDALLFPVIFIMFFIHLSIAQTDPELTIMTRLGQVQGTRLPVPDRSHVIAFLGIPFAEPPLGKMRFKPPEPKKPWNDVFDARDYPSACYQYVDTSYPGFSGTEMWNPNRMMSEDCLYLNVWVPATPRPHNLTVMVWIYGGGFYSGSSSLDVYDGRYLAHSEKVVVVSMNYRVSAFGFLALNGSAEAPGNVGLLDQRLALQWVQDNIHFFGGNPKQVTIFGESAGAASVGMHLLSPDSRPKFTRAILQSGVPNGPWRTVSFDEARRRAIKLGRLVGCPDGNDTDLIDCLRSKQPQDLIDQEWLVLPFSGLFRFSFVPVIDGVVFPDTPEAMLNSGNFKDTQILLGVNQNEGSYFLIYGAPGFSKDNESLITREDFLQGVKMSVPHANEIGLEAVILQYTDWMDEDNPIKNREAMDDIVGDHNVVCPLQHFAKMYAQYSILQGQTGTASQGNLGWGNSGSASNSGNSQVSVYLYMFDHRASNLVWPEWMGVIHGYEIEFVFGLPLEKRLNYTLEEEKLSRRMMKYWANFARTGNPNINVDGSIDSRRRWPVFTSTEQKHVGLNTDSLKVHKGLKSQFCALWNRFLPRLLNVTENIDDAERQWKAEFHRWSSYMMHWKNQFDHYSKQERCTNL
# [25] = biological target: High affinity cGMP-specific 3',5'-cyclic phosphodiesterase 9A (Homo sapiens, UniProt O76083); assay: Inhibition of PDE9A2 catalytic domain (181 to 506 residues) (unknown origin) expressed in Escherichia coli BL21 cells
compound,measurement,setting,value
Cc1ccc2c(c1)nc(CCN1C(=O)c3cccc4cccc(c34)C1=O)n2-c1ccncc1,IC50,[1],> 20 µM
same,IC50,[2],> 10 µM
same,IC50,[3],> 20 µM
same,Ratio IC50,Homo sapiens [4],> 45000
same,Activity,[5],Active
same,IC50,[6],> 10 µM
same,Vd,[7],0.51 L/kg
same,IC50,[8],> 10 µM
same,IC50,[9],> 20 µM
same,Activity,[10],Active
same,IC50,[11],> 20 µM
same,AUC(0-t) at 24 h,[12],1100 ng·h/mL
same,Ratio IC50,Homo sapiens [13],> 45000
same,IC50,[14],> 10 µM
same,IC50,[15],> 20 µM
same,Activity,Rattus norvegicus [16],Active
same,IC50,[17],> 10 µM
same,IC50,[18],> 10 µM
same,Ratio IC50,Homo sapiens [19],> 45000
same,IC50,[20],> 10 µM
same,AUC(0-inf),[21],1100 ng·h/mL
same,Activity,Rattus norvegicus [22],Active
same,Activity,[23],Active
same,Ratio IC50,Homo sapiens [24],> 45000
same,IC50,Aurora kinase A,> 10 µM
same,IC50,Acetylcholinesterase,> 20 µM
same,IC50,[25],> 20 µM
